Reference: ChEMBL document CHEMBL1926611, “Synthesis and biological evaluation of 4-[3-chloro-4-(3-fluorobenzyloxy)anilino]-6-(3-substituted-phenoxy)pyrimidines as dual EGFR/ErbB-2 kinase inhibitors” (Bioorg Med Chem, 2012)

Experiments:
A-431 = experiment: Cytotoxicity against human A431 cells overexpressing EGFR after 72 hrs by MTT assay; conditions: A-431, 72 h
[1] = molecular target: Receptor tyrosine-protein kinase erbB-2 (Homo sapiens, UniProt P04626); experiment: Inhibition of human ErbB2 preincubated for 2 hrs prior addition of ATP by HTRF assay
Chain of Receptor tyrosine-protein kinase erbB-2 (P04626 whole entry): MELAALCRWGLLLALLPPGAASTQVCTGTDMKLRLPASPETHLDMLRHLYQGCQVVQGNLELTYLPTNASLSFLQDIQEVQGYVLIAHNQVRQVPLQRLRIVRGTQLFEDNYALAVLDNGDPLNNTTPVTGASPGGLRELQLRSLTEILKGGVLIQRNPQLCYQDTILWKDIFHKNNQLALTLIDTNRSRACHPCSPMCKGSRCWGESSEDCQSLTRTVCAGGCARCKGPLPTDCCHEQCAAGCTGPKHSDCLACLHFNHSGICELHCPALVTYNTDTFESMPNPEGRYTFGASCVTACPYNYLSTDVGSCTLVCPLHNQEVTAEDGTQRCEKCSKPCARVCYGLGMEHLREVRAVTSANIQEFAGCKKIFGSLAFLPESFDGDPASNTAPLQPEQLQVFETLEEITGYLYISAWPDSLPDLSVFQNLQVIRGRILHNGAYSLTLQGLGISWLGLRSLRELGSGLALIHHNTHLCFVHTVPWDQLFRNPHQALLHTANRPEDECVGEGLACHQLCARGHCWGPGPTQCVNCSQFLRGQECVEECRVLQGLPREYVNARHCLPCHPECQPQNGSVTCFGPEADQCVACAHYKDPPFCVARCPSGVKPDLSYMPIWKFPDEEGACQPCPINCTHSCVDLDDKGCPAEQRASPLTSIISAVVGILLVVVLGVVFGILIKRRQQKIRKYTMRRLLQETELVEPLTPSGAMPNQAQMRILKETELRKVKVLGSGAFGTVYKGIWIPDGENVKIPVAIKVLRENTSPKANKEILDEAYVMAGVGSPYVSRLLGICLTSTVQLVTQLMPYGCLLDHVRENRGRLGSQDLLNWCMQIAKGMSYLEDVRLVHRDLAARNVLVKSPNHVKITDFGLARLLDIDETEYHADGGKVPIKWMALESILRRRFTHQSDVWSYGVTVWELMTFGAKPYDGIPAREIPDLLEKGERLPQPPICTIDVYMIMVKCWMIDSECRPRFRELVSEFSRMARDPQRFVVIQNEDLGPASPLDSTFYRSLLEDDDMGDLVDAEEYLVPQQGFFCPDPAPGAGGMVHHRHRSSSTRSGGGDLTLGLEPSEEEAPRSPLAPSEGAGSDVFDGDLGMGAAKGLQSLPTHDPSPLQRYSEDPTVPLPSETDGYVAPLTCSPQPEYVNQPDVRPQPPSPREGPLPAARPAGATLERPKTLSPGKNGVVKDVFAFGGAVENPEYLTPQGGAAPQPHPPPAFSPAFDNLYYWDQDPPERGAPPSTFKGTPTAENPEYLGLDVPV
Method in brief: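 Wild-type ErbB-2(676–1255) was used in an HTRF KinEASE-TK format. Kinase, substrate peptide and inhibitor were combined, and ATP started the reaction. Detection used Eu-cryptate anti-phosphotyrosine antibody plus XL665-streptavidin, with time-resolved FRET read after 320 excitation. The emission ratio across ten concentrations (0.01–10,000 nM, including no inhibitor) gave IC50, with duplicate reactions and ≥2 independent determinations.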

SK-OV-3 = experiment: Cytotoxicity against human SKOV3 cells overexpressing ErbB2 after 72 hrs by MTT assay; conditions: SK-OV-3, 72 h
[2] = molecular target: Epidermal growth factor receptor (Homo sapiens, UniProt P00533); experiment: Inhibition of human EGFR preincubated 2 hrs prior addition of ATP by HTRF assay
Chain of Epidermal growth factor receptor (P00533 whole entry): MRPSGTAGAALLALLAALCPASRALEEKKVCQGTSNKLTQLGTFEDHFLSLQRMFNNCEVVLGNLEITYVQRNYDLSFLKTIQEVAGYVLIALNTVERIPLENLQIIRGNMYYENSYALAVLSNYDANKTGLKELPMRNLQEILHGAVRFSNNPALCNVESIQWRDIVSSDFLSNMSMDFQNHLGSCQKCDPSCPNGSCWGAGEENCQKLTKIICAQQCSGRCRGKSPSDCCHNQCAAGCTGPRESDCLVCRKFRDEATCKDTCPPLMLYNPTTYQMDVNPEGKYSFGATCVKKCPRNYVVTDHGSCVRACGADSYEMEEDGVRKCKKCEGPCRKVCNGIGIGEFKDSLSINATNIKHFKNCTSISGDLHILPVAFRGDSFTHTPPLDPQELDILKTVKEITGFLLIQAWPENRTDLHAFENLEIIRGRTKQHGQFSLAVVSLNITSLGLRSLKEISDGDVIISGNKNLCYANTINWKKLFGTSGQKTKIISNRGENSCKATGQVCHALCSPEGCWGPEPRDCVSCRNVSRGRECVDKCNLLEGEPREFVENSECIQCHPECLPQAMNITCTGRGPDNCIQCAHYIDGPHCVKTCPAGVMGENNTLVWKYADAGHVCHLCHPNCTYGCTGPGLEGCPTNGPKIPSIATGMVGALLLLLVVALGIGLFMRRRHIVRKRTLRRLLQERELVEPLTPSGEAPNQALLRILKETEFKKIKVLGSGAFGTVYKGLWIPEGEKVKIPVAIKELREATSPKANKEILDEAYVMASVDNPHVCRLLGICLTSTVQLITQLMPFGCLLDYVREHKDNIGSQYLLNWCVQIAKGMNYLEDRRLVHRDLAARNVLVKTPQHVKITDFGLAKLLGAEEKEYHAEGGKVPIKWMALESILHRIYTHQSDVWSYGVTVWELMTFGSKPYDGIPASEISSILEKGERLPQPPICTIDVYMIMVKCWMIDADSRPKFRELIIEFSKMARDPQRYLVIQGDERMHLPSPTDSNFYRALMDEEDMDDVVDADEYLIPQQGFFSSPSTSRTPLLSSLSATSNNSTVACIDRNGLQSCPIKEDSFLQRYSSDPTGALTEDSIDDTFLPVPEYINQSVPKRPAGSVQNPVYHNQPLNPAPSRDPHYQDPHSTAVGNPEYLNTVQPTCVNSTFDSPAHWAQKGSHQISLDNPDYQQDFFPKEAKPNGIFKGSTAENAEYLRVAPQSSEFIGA

SMILES | IC50 (A-431) [µM] | IC50 [1] [µM] | IC50 (SK-OV-3) [µM] | IC50 [2] [µM]
O=[N+]([O-])c1cccc(Oc2cc(Nc3ccc(OCc4cccc(F)c4)c(Cl)c3)ncn2)c1 | 10.4 | 2.42 | > 30 | 1.2
Nc1cccc(Oc2cc(Nc3ccc(OCc4cccc(F)c4)c(Cl)c3)ncn2)c1 | 8.92 | 0.559 | 12.2 | 0.473
CC(=O)Nc1cccc(Oc2cc(Nc3ccc(OCc4cccc(F)c4)c(Cl)c3)ncn2)c1 | 12 | 0.135 | 3.95 | 0.108
C=CC(=O)Nc1cccc(Oc2cc(Nc3ccc(OCc4cccc(F)c4)c(Cl)c3)ncn2)c1 | 3.25 | 0.029 | 0.89 | 0.037
CCOC(=O)/C=C/C(=O)Nc1cccc(Oc2cc(Nc3ccc(OCc4cccc(F)c4)c(Cl)c3)ncn2)c1 | 7 | 0.196 | 1.29 | 0.129
CCOC(=O)CNc1cccc(Oc2cc(Nc3ccc(OCc4cccc(F)c4)c(Cl)c3)ncn2)c1 |  | 0.219 | 9.18 | 
N#CCC(=O)Nc1cccc(Oc2cc(Nc3ccc(OCc4cccc(F)c4)c(Cl)c3)ncn2)c1 | 5.17 | 0.038 | 8.42 | 0.048
O=C(Nc1cccc(Oc2cc(Nc3ccc(OCc4cccc(F)c4)c(Cl)c3)ncn2)c1)c1ccc([N+](=O)[O-])cc1 | 6.72 | > 10 | 10.2 | > 10
Nc1cc(Nc2cccc(Oc3cc(Nc4ccc(OCc5cccc(F)c5)c(Cl)c4)ncn3)c2)ncn1 | 4.24 | 0.042 | 0.71 | 0.061
Fc1cccc(COc2ccc(Nc3cc(Oc4cccc(NCc5ccccc5)c4)ncn3)cc2Cl)c1 | 3.11 | > 10 | 17.9 | > 10
O=C(/C=C/c1ccccc1)Nc1cccc(Oc2cc(Nc3ccc(OCc4cccc(F)c4)c(Cl)c3)ncn2)c1 | 11.2 | 3.74 | 20.7 | 1.67
O=C(COc1ccccc1)Nc1cccc(Oc2cc(Nc3ccc(OCc4cccc(F)c4)c(Cl)c3)ncn2)c1 | 14.9 | 0.079 | 9.1 | 0.065
O=C(Cc1cc(F)c(F)cc1F)Nc1cccc(Oc2cc(Nc3ccc(OCc4cccc(F)c4)c(Cl)c3)ncn2)c1 | 9.29 | 0.834 | 26.1 | 0.627
O=C(/C=C/c1ccc(F)cc1)Nc1cccc(Oc2cc(Nc3ccc(OCc4cccc(F)c4)c(Cl)c3)ncn2)c1 | 18.1 | 1.29 | > 30 | 0.821
COc1ccc(/C=C/C(=O)Nc2cccc(Oc3cc(Nc4ccc(OCc5cccc(F)c5)c(Cl)c4)ncn3)c2)cc1OC | > 20 | 1.23 | > 30 | 0.523
O=C(COc1cc(F)c(F)c(F)c1)Nc1cccc(Oc2cc(Nc3ccc(OCc4cccc(F)c4)c(Cl)c3)ncn2)c1 | 13.2 | 2.14 | > 30 | 0.721
COc1ccc(OCC(=O)Nc2cccc(Oc3cc(Nc4ccc(OCc5cccc(F)c5)c(Cl)c4)ncn3)c2)cc1OC | 6.42 | > 10 |  | > 10
CS(=O)(=O)CCNCc1ccc(-c2ccc3ncnc(Nc4ccc(OCc5cccc(F)c5)c(Cl)c4)c3c2)o1 [LAPATINIB] |  |  | 2.99 | 
